Drawing on ChEMBL document CHEMBL3044991, “Synthesis and biological activity of 4-(4,6-disubstituted-pyrimidin-2-yloxy)phenoxy acetates” (2010), this text covers inhibition of growth for eleven molecules.

Molecules are shown by their SMILES.

Common to all, as to assay type: functional
Holding throughout (conditions): read-out: GI

For test [1], the system named is Digitaria sanguinalis. Description: Herbicidal activity against Digitaria sanguinalis (hairy crabgrass) assessed as root growth inhibition at 100 mg/L applied to germinated seeds measured after 65 hr at 28 degC. The method in brief: (§1)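 Compounds dissolved in DMF with Tween 20 and diluted in distilled water to an emulsion. Germinated seeds, usually 15 per plate, were placed on two filter papers wetted with test solution in a Petri dish. Plates were kept in the dark for 65 h at 28 (±1) ºC. Root lengths of 10 seeds per plate were measured and averaged. Blank was emulsion without compound; quizalofop-P-ethyl served as control.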

In test [2] the test system is Brassica napus. In words: Herbicidal activity against Brassica napus (oilseed rape) assessed as root growth inhibition at 50 mg/L applied to germinated seeds measured after 65 hr at 28 degC. The method in brief: as §1
Test [3] concerns Digitaria sanguinalis. Description: Herbicidal activity against Digitaria sanguinalis (hairy crabgrass) assessed as root growth inhibition at 50 mg/L applied to germinated seeds measured after 65 hr at 28 degC. The method in brief:
as §1

Test [4] deals with Digitaria sanguinalis. In words: Herbicidal activity against Digitaria sanguinalis (hairy crabgrass) assessed as root growth inhibition at 10 mg/L applied to germinated seeds measured after 65 hr at 28 degC. The method in brief:
as §1

Test [5] concerns Brassica napus. In words: Herbicidal activity against Brassica napus (oilseed rape) assessed as root growth inhibition at 10 mg/L applied to germinated seeds measured after 65 hr at 28 degC. The method in brief:
as §1

Test [6] relates to Brassica napus. Description: Herbicidal activity against Brassica napus (oilseed rape) assessed as root growth inhibition at 100 mg/L applied to germinated seeds measured after 65 hr at 28 degC. The method in brief:
as §1

Regarding `CCOC(=O)[C@@H](C)Oc1ccc(Oc2cnc3cc(Cl)ccc3n2)cc1` [QUIZALOFOP-P-ETHYL], the inhibition of growth at 100 µg/mL in test [1] turned out to be 100%; in test [6], 51.2%. Besides, the inhibition of growth at 50 µg/mL was found to be 39.2% in test [2] and 95.3% in test [3]. Besides, the figures for the inhibition of growth at 10 µg/mL in test [4] and in test [5] were 63.5% and 33.8%, respectively.

`CCCCOC(=O)COc1ccc(Oc2nc(OC)cc(OC)n2)cc1`: the inhibition of growth at 100 µg/mL was determined as 100% in test [1] and 28.3% in test [6]. Moreover, the inhibition of growth at 50 µg/mL came out at 13.4% in test [2] and 96.9% in test [3]. In addition, the inhibition of growth at 10 µg/mL was 41.8% in test [4] and 9.5% in test [5].

In the case of `CCCCOC(=O)COc1ccc(Oc2nc(C)cc(C)n2)cc1`, the inhibition of growth at 100 µg/mL in test [1] turned out to be 100%; in test [6], 50.2%. In addition, the values for the inhibition of growth at 50 µg/mL in test [2] and in test [3] were 34.2% and 97.6%, respectively. Besides, the figures for the inhibition of growth at 10 µg/mL in test [4] and in test [5] were 42.6% and 21.5%, respectively.

Regarding `CCCOC(=O)COc1ccc(Oc2nc(OC)cc(OC)n2)cc1`, the figures for the inhibition of growth at 100 µg/mL in test [1] and in test [6] were 100% and 15.9%, respectively. The inhibition of growth at 50 µg/mL was 13.1% in test [2] and 95.2% in test [3]. In addition, the inhibition of growth at 10 µg/mL in test [4] amounted to 32.5%; in test [5], 10.1%.

As for `CCOC(=O)COc1ccc(Oc2nc(OC)cc(OC)n2)cc1`, the inhibition of growth at 100 µg/mL in test [1] stood at 100%; in test [6], 41.1%. The inhibition of growth at 50 µg/mL in test [2] amounted to 31%; in test [3], 96.2%. Further, the inhibition of growth at 10 µg/mL was 39.9% in test [4] and 13.4% in test [5].

Consider `COC(=O)COc1ccc(Oc2nc(C)cc(C)n2)cc1`, for which the inhibition of growth at 100 µg/mL in test [1] was determined as 100%; in test [6] it was 44.7%. Also, the inhibition of growth at 50 µg/mL came out at 26.7% in test [2] and 97.3% in test [3]. The figures for the inhibition of growth at 10 µg/mL in test [4] and in test [5] were 44.7% and 11.9%, respectively.

For the molecule `Cc1cc(C)nc(Oc2ccc(OCC(=O)OC(C)C)cc2)n1`, the inhibition of growth at 100 µg/mL is 100% in test [1] and 26.4% in test [6]. Besides, the inhibition of growth at 50 µg/mL was 14.3% in test [2] and 95.1% in test [3]. The inhibition of growth at 10 µg/mL was found to be 35% in test [4] and 9.2% in test [5].

Take `CCCOC(=O)COc1ccc(Oc2nc(C)cc(C)n2)cc1`: the results for the inhibition of growth at 100 µg/mL in test [1] and in test [6] were 100% and 54.5%, respectively. In addition, the inhibition of growth at 50 µg/mL in test [2] stood at 33.9%; in test [3], 97.5%. Also, the inhibition of growth at 10 µg/mL worked out at 36.9% in test [4] and 12.1% in test [5].

Consider `CCOC(=O)COc1ccc(Oc2nc(C)cc(C)n2)cc1`, for which the inhibition of growth at 100 µg/mL in test [1] came to 100%; in test [6], 58.4%. In addition, the inhibition of growth at 50 µg/mL came out at 32.7% in test [2] and 98.4% in test [3]. Further, the inhibition of growth at 10 µg/mL in test [4] is 38.5%; in test [5], 14.2%.

In the case of `COc1cc(OC)nc(Oc2ccc(OCC(=O)OC(C)C)cc2)n1`, the inhibition of growth at 100 µg/mL in test [1] was determined as 100%; in test [6], 25.1%. Further, the inhibition of growth at 50 µg/mL in test [2] is 21%; in test [3], 96.5%. In addition, the inhibition of growth at 10 µg/mL in test [4] was 32.7%; in test [5], 14.6%.

Consider `COC(=O)COc1ccc(Oc2nc(OC)cc(OC)n2)cc1`, for which the figures for the inhibition of growth at 100 µg/mL in test [1] and in test [6] were 100% and 39.8%, respectively. The inhibition of growth at 50 µg/mL in test [2] was found to be 34.4%; in test [3] it was 98.5%. Also, the figures for the inhibition of growth at 10 µg/mL in test [4] and in test [5] were 42.8% and 22.9%, respectively.
